Test results taken from article PMC7936662 (Thrombosis research, 2020).
Where two headings read alike, the source gives them in different places.

How the values were obtained:
[1] = tested on: thrombin-mediated platelet activation; experiment: In vitro platelet activation in whole blood; format: cell-based; conditions: read-out: EC50 inhibition of platelet activation, Mouse blood—Thrombin; 20% whole blood; mean ± SD
[2] = tested on: thrombin-mediated platelet activation; experiment: In vitro platelet activation in whole blood; format: cell-based; conditions: read-out: EC50 inhibition of platelet activation, Rat blood—Thrombin; 20% whole blood; mean ± SD
[3] = tested on: thrombin-mediated platelet activation; experiment: In vitro platelet activation in whole blood; format: cell-based, human; conditions: mean ± SD
[4] = tested on: TF-mediated platelet activation; experiment: In vitro platelet activation in whole blood; format: cell-based, human; conditions: mean ± SD
thrombin generation = experiment: Thrombin generation assay; format: biochemical; conditions: 70% human platelet-poor plasma, mean ± SD; for Cmax: read-out: Tmax EC2x (concentration of inhibitor required to double the time at which Cmax occurs)
male SD rats [5] = experiment: Inferior vena cava; format: in vivo; conditions: rat
male CD-1 mice [6] = experiment: Mouse iron-chloride-induced arterial thrombosis model; format: in vivo
male SD rats [7] = experiment: Platelet status in AV shunt model; format: in vivo; conditions: rat, vehicle approximately 20%
male SD rats [8] = conditions: rat, cited from earlier work
male SD rats [9] = conditions: rat, cited from earlier work; remark: listed apart in the source
male SD rats [10] = experiment: Arteriovenous shunt; format: in vivo; conditions: rat, 3 mg/kg infusion
male CD-1 mice [11] = experiment: Thrombin-induced thromboembolism mouse model; format: in vivo; conditions: 4.5 mg/kg IV, 30 min observation, human α-thrombin 1.75 U/g
Summary of the method: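 Mice anaesthetised with 1:1 ketamine:xylazine. Test compound given by tail-vein injection; 30 s later human α-thrombin in PBS (1.75 U/g body weight) or PBS alone injected slowly. Mortality observed for 30 min; animals alive at 30 min scored as survivors and euthanised by cervical dislocation. Results expressed as percent survival; n = 12 per treatment group.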

**Q.** With [H]/N=C(/N)c1ccc(NCc2nc3cc(C(=O)N(CCC(=O)O)c4ccccn4)ccc3n2C)cc1 [Dabigatran, dabigatran] as the molecule, how does the EC50 [1] read?
**A.** The EC50 was 21 ± 10 nM.

**Q.** What about the EC50 [2] of the same molecule?
**A.** Its EC50 is 27 ± 10 nM.

**Q.** What about the EC50 ([3]; read-out: EC50 inhibition of platelet activation, Human blood (76%)—Thrombin, 76% whole blood) of the same molecule?
**A.** Its EC50 is 14 ± 1 nM.

**Q.** What about the EC50 ([3]; read-out: EC50 inhibition of platelet activation, Human blood—Thrombin, 20% whole blood) of the same molecule?
**A.** Its EC50 is 35 ± 10 nM.

**Q.** And the EC50 ([4]; read-out: EC50 inhibition of platelet activation, Human blood (76%)—TF, 76% whole blood)?
**A.** Its EC50 is 29 ± 3 nM.

**Q.** What about the EC50 ([4]; read-out: EC50 inhibition of platelet activation, Human blood—TF, 20% whole blood) of the same molecule?
**A.** The EC50 was 23 ± 6 nM.

**Q.** And the EC50 (thrombin generation; read-out: Cmax EC50)?
**A.** Its EC50 is 450 ± 450 nM.

**Q.** And the EC50 (thrombin generation; read-out: ETP EC50)?
**A.** The EC50 was 310 ± 240 nM.

**Q.** And the Cmax (thrombin generation)?
**A.** The Cmax was 240 ± 240 nM.

**Q.** And the ED50 thrombus formation (male SD rats [5]; IV administration)?
**A.** Its ED50 thrombus formation is 0.01 mg/kg.

**Q.** What about the occlusion time (male CD-1 mice [6]; 0.2 mg/kg) of the same molecule?
**A.** Its occlusion time is over 30 min.

**Q.** What about the “activated platelets (average over time points)” value (male SD rats [7]; 0.1 mg/kg IV) of the same molecule?
**A.** The value was under 10%.

**Q.** And the “EC50 in AV shunt model, literature” value (male SD rats [8])?
**A.** The value was ~ 0.04 mg/kg.

**Q.** And the “ED50, value published by the manufacturer” value (male SD rats [9]; IV)?
**A.** The value was 0.033 mg/kg.

**Q.** Which EC50 (thrombin generation; read-out: Cmax EC50) does the source give for COc1ccc(-n2nc(C(N)=O)c3c2C(=O)N(c2ccc(N4CCCCC4=O)cc2)CC3)cc1 [Apixaban, apixaban] here?
**A.** The EC50 was 100 ± 100 nM.

**Q.** And the EC50 (thrombin generation; read-out: ETP EC50)?
**A.** The EC50 was 470 ± 10 nM.

**Q.** What about the Cmax (thrombin generation) of the same molecule?
**A.** Its Cmax is 70 ± 40 nM.

**Q.** And the “inhibition of thrombus formation” value (male SD rats [10])?
**A.** The value was “about 90%”.

**Q.** What about the “inhibition of thrombus formation” value (male SD rats [5]; 3 mg/kg/infusion) of the same molecule?
**A.** Its value is 90%.

**Q.** And the occlusion time (male CD-1 mice [6]; 6 mg/kg infusion)?
**A.** Its occlusion time is over 30 min.

**Q.** What about the “inhibition of thrombus formation, literature value” (male SD rats [8]; 3 mg/kg/infusion) of the same molecule?
**A.** The value was ~ 80%.

**Q.** What about the “inhibition of thrombus formation, literature” value (male SD rats [9]; ref 47 (Shumacher et al. 2010)) of the same molecule?
**A.** Its value is “about 60%”.

**Q.** With CC1CNc2c(cccc2S(=O)(=O)N[C@@H](CCCNC(=N)N)C(=O)N2CC[C@@H](C)C[C@@H]2C(=O)O)C1 (some centres unmarked) [Argatroban, argatroban] as the molecule, how does the EC50 (thrombin generation; read-out: Cmax EC50) read?
**A.** Its EC50 is 350 ± 140 nM.

**Q.** What about the EC50 (thrombin generation; read-out: ETP EC50) of the same molecule?
**A.** Its EC50 is 360 ± 162 nM.

**Q.** What about the Cmax (thrombin generation) of the same molecule?
**A.** Its Cmax is 454 ± 240 nM.

**Q.** What about the “treated mice in which mortality was prevented” value (male CD-1 mice [11]) of the same molecule?
**A.** Its value is 91%.

**Q.** What about the occlusion time (male CD-1 mice [6]; 4 mg/kg) of the same molecule?
**A.** Its occlusion time is over 30 min.

**Q.** What about the “activated platelets (average over time points)” value (male SD rats [7]; 2 mg/kg IV) of the same molecule?
**A.** Its value is under 10%.

**Q.** Which EC50 (thrombin generation; read-out: Cmax EC50) does the source give for O=C(NC[C@H]1CN(c2ccc(N3CCOCC3=O)cc2)C(=O)O1)c1ccc(Cl)s1 [Rivaroxaban, rivaroxaban] here?
**A.** Its EC50 is 100 ± 100 nM.

**Q.** And the EC50 (thrombin generation; read-out: ETP EC50)?
**A.** Its EC50 is 310 ± 140 nM.

**Q.** And the Cmax (thrombin generation)?
**A.** Its Cmax is 100 ± 30 nM.

**Q.** What about the “EC50 in AV shunt model, literature value” (male SD rats [8]) of the same molecule?
**A.** Its value is 0.3 mg/kg.
